In all, about 310,000 compounds went through this assay and about 1,500 (0.48%) were called active.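 Rule for the calls: active = B-score above 5 SD of library B-scores, and initial fluorescence ratio not above library mean plus 5 SD; inactive = the rest.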 The entries come from a sample that favours actives as a whole.
biological target: Short transient receptor potential channel 4 (Mus musculus) (UniProt Q9QUQ5); test: TRPC4 cation channel opening, calcium rise – Fluo4 calcium, HEK293 TRPC4beta/mu-opioid cells, primary screen (AID 2237); conditions: Fluo4 calcium fluorescence, at 10 µM; stronger effect = higher value;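 for B-score: positive B-score marks a calcium rise read as TRPC4 activation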
Sequence (Q9QUQ5 whole entry, looked up): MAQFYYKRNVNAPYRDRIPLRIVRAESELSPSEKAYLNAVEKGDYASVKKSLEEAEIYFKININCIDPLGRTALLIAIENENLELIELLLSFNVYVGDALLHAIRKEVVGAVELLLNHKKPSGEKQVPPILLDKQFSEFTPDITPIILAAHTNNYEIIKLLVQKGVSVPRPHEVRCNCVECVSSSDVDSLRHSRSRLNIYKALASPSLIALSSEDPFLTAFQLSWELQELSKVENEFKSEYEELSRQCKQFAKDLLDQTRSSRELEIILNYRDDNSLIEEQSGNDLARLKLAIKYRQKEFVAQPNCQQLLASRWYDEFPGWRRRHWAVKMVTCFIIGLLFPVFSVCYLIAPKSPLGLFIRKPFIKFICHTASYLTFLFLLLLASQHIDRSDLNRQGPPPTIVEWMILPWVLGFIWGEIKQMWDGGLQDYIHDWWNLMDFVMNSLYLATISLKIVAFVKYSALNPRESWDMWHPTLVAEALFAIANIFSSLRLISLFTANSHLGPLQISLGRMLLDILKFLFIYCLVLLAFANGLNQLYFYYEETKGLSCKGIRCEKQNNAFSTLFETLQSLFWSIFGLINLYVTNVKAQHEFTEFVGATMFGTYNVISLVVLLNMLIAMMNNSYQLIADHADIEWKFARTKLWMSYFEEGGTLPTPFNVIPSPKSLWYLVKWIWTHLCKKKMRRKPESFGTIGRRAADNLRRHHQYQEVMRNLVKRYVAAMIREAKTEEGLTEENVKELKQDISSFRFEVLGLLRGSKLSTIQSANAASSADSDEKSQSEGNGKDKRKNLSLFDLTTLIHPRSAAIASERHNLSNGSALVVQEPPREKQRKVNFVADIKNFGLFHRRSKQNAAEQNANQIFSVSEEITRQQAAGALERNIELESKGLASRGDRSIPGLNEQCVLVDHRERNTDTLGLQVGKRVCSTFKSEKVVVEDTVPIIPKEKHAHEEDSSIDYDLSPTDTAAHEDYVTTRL
Method in brief: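 Material: HEK293 stable line with TRPC4beta plus mu-opioid receptor; technique: Fluo4 calcium-sensitive dye fluorescence, kinetic, 1 Hz baseline; timing: Fluo4 dye loading 45 min at room temperature, 110 s recording; controls: assay buffer as low control, maximal DAMGO as high control; read-out: integrated baseline-normalised fluorescence ratio, converted to per-well B score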

| SMILES | B-score |
| --- | --- |
| CCCC(C(=O)NC1CCCC1)N(C(=O)Cn1nnc(-c2ccc(C)o2)n1)c1cccc(O)c1 (centres undefined) | inactive |
| COCCN1C(=O)N[C@@H](CCc2ccccc2)[C@H](C(C)=O)[C@H]1C | inactive |
| O=C(Nc1ccc(F)c(Cl)c1)C1CCN(S(=O)(=O)c2cccnc2)CC1 | inactive |
| CN(CCc1ccccn1)C(=O)c1ccc(OC2CCN(CCc3ccccc3)CC2)cc1 | inactive |
| COc1ccc(-c2nc(CS(=O)(=O)CC(=O)NCc3cccc(Br)c3)c(C)o2)cc1 | inactive |
| COc1ccc(CCN2C(=O)C(C)=C(C)C2=O)cc1OC | inactive |
| COC(=O)C1(C)CC1(c1ccccc1)c1ccccc1 (centres undefined) | inactive |
| Cc1cc(N2CCN(c3ccc(F)cc3)CC2)n2ncnc2n1 | inactive |
| CO/N=C/c1cn(-c2ccc(Cl)cc2)nn1 | inactive |
| COC(=O)[C@H]1Cc2cnoc2C[C@]1(C)C(=O)O | inactive |
| COC(=O)c1cc(N2CCNCC2)nc2ccccc12 | 87 (active) |
| O=C(CC(c1ccccc1)c1ccccc1)NCC(O)c1ccc([N+](=O)[O-])cc1 (centres undefined) | inactive |
| O=c1[nH]c2ccccc2s1 | inactive |
| CC1CN(CCCOc2ccccc2-c2ccccc2)CC(C)O1 (centres undefined) | inactive |
| C/C(=N/OC(=O)c1ccc(Br)cc1)c1ccc(C)cc1 | inactive |
| COc1cc(OC)cc(C(=O)N[C@H](C(=O)OCC(=O)NC(C)c2ccccc2)C(C)C)c1 (some centres undefined) | 64 (active) |
| COC(=O)CC1=NN(c2nc(C)cc(C)n2)C(=O)C1 | inactive |
| CNc1[nH]ncc1[N+](=O)[O-] | inactive |
| CN(C)C(CNC(=O)Cc1ccc([N+](=O)[O-])cc1)c1ccccc1 (centres undefined) | 179 (active) |
| CC1CCCCN1S(=O)(=O)c1ccc(C(=O)Nc2nnc(-c3cccs3)o2)cc1 (centres undefined) | 74 (active) |
| COc1ccc(C(=O)NNC(=S)NC(=O)c2ccccc2)cc1 | 180 (active) |
| C=C(C)CSc1nnc(-c2ccc(C)cc2)n1N | inactive |

| SMILES | B-score |
| --- | --- |
| COc1ccc(CCN(C)C(=O)C2CCCN(Cc3ccc(OC)c(OC)c3)C2)cc1OC (centres undefined) | inactive |
| COc1cc(SC#N)ccc1N=Cc1c(C)[nH]n(-c2ccc(C)cc2)c1=O | inactive |
| C[C@]1(C(=O)NCCc2c[nH]c3ccccc23)C=C[C@@H](Cc2ccccc2)N1C(=O)c1ccccc1 | inactive |
| CCNS(=O)(=O)c1ccc(CCC(=O)N2CCN(c3ccc(OC)cc3)CC2)cc1 | inactive |
| Cc1cc(C)c(C(=O)CSc2nc(C)cc(=O)[nH]2)c(C)c1 | inactive |
| COc1ccc(Cl)cc1C(=O)NNC(=O)c1nc2nc(C)cc(C)n2n1 | inactive |
| COc1ccc(CCN(C)CCN2C(=O)c3ccccc3C2=O)cc1OC | 159 (active) |
| Cc1ccc(CNC(=O)c2c(-c3ccccc3)noc2C)cc1 | inactive |
| CNC(=O)COC(=O)c1cc(-c2ccc(OC)cc2)nc2ccccc12 | inactive |
| O=S(=O)(c1ccccc1)N1CCC(c2ccccc2)CC1 | inactive |
| NC(=O)CSc1nnc(NC(=O)c2ccc3ccccc3c2)s1 | inactive |
| COC(=O)C(CC(=O)Nc1cc(C)ccc1C)Nc1ccccc1OC (centres undefined) | 69 (active) |
| COc1ccc(NC(=O)CC2C(=O)NC3CCCCC3N2C(=O)c2ccc(F)cc2)cc1 (centres undefined) | inactive |
| COc1ccccc1/C=N/N1CCN(Cc2ccccc2Cl)CC1 | inactive |
| OCCNCCCCOc1ccccc1F | inactive |
| O=C(NCCc1ccccn1)c1cccnc1Oc1ccc(Cl)cc1 | inactive |
| COc1ccc(C)cc1NC(=O)Nc1ccccc1SC | inactive |
| OC(CNCc1ccc2c(c1)OCO2)COc1ccccc1 (centres undefined) | inactive |
| O=C(c1c(F)cccc1Cl)N1CCN(c2ccccn2)CC1 | inactive |
| COc1ccccc1CCNS(=O)(=O)c1cc2c3c(c1)C(C)C(=O)N3CCC2 (centres undefined) | inactive |
| COc1cc(OC)c(-n2c(C)cc(C=O)c2C)cc1Cl | inactive |
| C=CCN(C(=O)c1cc(C)cc(C)c1)C1(C(=O)Nc2ccccc2)CCN(C(C)C)CC1 | inactive |

| SMILES | B-score |
| --- | --- |
| Cc1onc(-c2ccccc2)c1C(=O)Nc1ccccc1C#N | inactive |
| CN(CCc1cn[nH]c1)C(=O)CC1C(=O)NCCN1Cc1cccc(Oc2ccccc2)c1 (centres undefined) | inactive |
| CCc1ccc(-c2nn(-c3ccccc3)cc2CSC(=N)N)cc1 | 260 (active) |
| O=C(NCc1ccccc1Cl)c1csc2c1CCCCC2 | inactive |
| Cc1ccc(CCN2CC(C(=O)NCCc3ccccc3)CC2=O)cc1 (centres undefined) | inactive |
| CCOc1ccccc1CNS(=O)(=O)c1cc(-c2cc(C)no2)ccc1C | inactive |
| COc1ccc2c(c1)OC(O)(C(F)(F)C(F)F)CC2=O (centres undefined) | 82 (active) |
| COc1ccc(C(=O)NC2CCN(C(=S)NCCc3ccccc3)CC2)cc1 | inactive |
| OC(CNCCc1ccc(Cl)cc1Cl)COc1ccccc1 (centres undefined) | 44 (active) |
| Cc1cc(C)cc(OCC(=O)NC(C)c2ccccc2)c1 (centres undefined) | inactive |
| COc1ccc(CN2CCCC(C(=O)c3ccc(Cl)cc3)C2)cc1Cn1cncn1 (centres undefined) | 48 (active) |
| CCN(CC(=O)Nc1ccc(S(=O)(=O)N2CCCC2)cc1)CC(=O)Nc1cccc(OC)c1 | inactive |
| COc1ccc(C(=O)C2CCCN(Cc3cccn3-c3ccccn3)C2)c(C)c1 (centres undefined) | inactive |
| COc1cccc(CNC(=O)CCC2CCCN(Cc3ccc(OC(F)F)cc3)C2)c1 (centres undefined) | inactive |
| Cc1ccc(S(=O)(=O)NCCC(=O)NNC(=O)C2COc3ccccc3O2)cc1 (centres undefined) | inactive |
| Cc1ccc(S(=O)(=O)NCC(=O)N(CC(=O)NCC2CCCO2)c2cccc(F)c2)cc1 (centres undefined) | inactive |
| CCOc1ccc(NS(=O)(=O)c2ccc(C(=O)NC3CCN(Cc4ccccc4)CC3)cc2)cc1 | 49 (active) |
| O=C(CCc1ccccc1)NNC(=O)COc1ccc(Cl)cc1 | inactive |
| O=C(Nc1ccc2sc3ccccc3c(=O)c2c1)c1ccccc1Cl | inactive |
| Cc1cc(C)c2nc(N3CCC(C(=O)NCCN4CCOCC4)CC3)sc2c1 | inactive |
| COc1ccc(OCC(O)CNC(=O)Nc2ccc(Cl)cc2)cc1 (centres undefined) | inactive |
| CC(C)Sc1ncnc2c1cnn2-c1ccccc1 | inactive |

| SMILES | B-score |
| --- | --- |
| COc1ccc(C(=O)NC(=S)NNC(=O)CCc2ccccc2)cc1 | 96 (active) |
| CC1CC(C)CN(CCCNC(=O)c2csc3c2CCCCC3)C1 (centres undefined) | 97 (active) |
| O=S(=O)(NCCc1csc(-c2ccccc2)n1)c1cccnc1 | 102 (active) |
| CCOc1ccccc1C1CC(c2ccc(Cl)cc2)Nc2nc(N)nn21 (centres undefined) | 116 (active) |
| O=C(NCc1ccccc1)C1=C[C@@H](C2CCCCC2)C[C@@H](OCc2ccc(CO)cc2)O1 | 151 (active) |
| Cc1cc(NS(=O)(=O)c2ccc(NC(=O)C(C)Oc3cccc(C)c3C)cc2)nc(C)n1 (centres undefined) | inactive |
| COc1cccc(CN2CCNC(=O)C2CC(=O)N(C)CCc2ccccn2)c1 (centres undefined) | 132 (active) |
| CCCOC1CCCN(Cc2cn(C)nc2-c2ccccc2F)C1 (centres undefined) | inactive |
| CCC1(CC)Cc2ccccc2-c2nc(CCl)[nH]c(=O)c21 | inactive |
| COc1cccc(-c2nc(CS(=O)(=O)CC(=O)NCCc3ccc(OC)c(OC)c3)c(C)o2)c1 | inactive |
| CC(=O)c1ccc(N2CCN(CC(O)c3ccccc3)CC2)cc1 (centres undefined) | 63 (active) |
| COC(=O)C1=C(C)N(C)C(=S)NC1c1ccccc1 (centres undefined) | inactive |
| COc1ccc(Cl)cc1NC(=O)CNc1ccccc1F | inactive |
| CCOC(=O)C1(CC2CCCCO2)CCN(Cc2nc(-c3cccs3)oc2C)CC1 (centres undefined) | 73 (active) |
| CC(NC(=S)Nc1ccccc1)C(c1cccs1)N1CCOCC1 (centres undefined) | inactive |
| CCOc1c2ccc(C(=O)NC3CCCc4ccccc43)cc2nn1CC (centres undefined) | inactive |
| CCN(CC)c1ccc2cc(C(N)=O)/c(=N\NC(=O)c3ccncc3)oc2c1 | 79 (active) |
| CCOc1ccc(C(=O)NC2CCN(S(=O)(=O)CC)CC2)cc1 | inactive |
| CCCc1ccc(OCC(O)CN2CCN(CCO)CC2)cc1 (centres undefined) | inactive |
| C/C=C(\C)C(=O)NCCN1C2=NC[C@H](Cc3ccc(O)cc3)N2C[C@@H]1Cc1ccc(OC)cc1 | inactive |
| COc1ccc(C(=O)NC(=S)NC2CCCCC2)cc1 | inactive |
| COc1ccc(N(CC(=O)Nc2ccc(C)cc2C)S(=O)(=O)c2ccccc2[N+](=O)[O-])c(OC)c1 | inactive |

| SMILES | B-score |
| --- | --- |
| COc1cccc2c1CCC(NC(C)=O)C2=O (centres undefined) | inactive |
| COc1ccc(-c2cc(=O)oc3cc(OC(C)C(=O)NCC4CCC(C(=O)O)CC4)ccc23)cc1 (centres undefined) | inactive |
| CC1=C/C(=N\OS(=O)(=O)c2ccccc2)C=CC1=O | inactive |
| O=S1(=O)CC/C(=N\Nc2ccc(F)cc2)c2ccsc21 | inactive |
| CCCc1nc2c(C)cc(-c3nc4ccccc4n3C)cc2n1Cc1ccc(-c2ccccc2C(=O)O)cc1 | 95 (active) |
| CC#CC[N+](C)(C)CCCCCC | inactive |
| COc1ccccc1N(CC(=O)N1CCCCC1)S(=O)(=O)c1ccccc1 | 56 (active) |
| O=C(CNC(=O)COc1ccccc1)NCCc1ccccn1 | inactive |
| CC(=O)NC1(c2ccc(F)cc2)CCN(C(=O)c2c(F)cccc2F)CC1 | inactive |
| Cc1ccc(OCC(=O)NC(C)c2ccccc2)cc1C (centres undefined) | inactive |
| COc1ccc(NC(=O)c2cc([N+](=O)[O-])ccc2NC(=O)CNC2CCCCC2C)c(OC)c1 (centres undefined) | inactive |
| CCSc1nc(O)c(C(c2cccc(OC)c2)c2c(O)nc(SCC)[nH]c2=O)c(=O)[nH]1 | inactive |
| CC1CCN(C(=O)C2CCN(S(=O)(=O)N3CCC4(CC3)OCCO4)CC2)CC1 | inactive |
| CCCn1c(C2CCCN2c2nc(-c3ccc(C)cc3)cs2)nc2cc(Cl)c(N3CCCCC3)cc21 (centres undefined) | inactive |
| COc1ccc(CN2CCNC(=O)C2CC(=O)N(C)Cc2ccccn2)cc1OC (centres undefined) | inactive |
| O=C(C1=C[C@H](C2CC2)C[C@H](OCc2ccc(CO)cc2)O1)N1CCN(Cc2ccccc2)CC1 | inactive |
| COc1ccc(C(=O)NC(=S)NNC(=O)c2c(-c3ccccc3)noc2C)cc1 | 133 (active) |
| COc1ccc(-n2nc(C(=O)NCC(=O)Nc3cccc(C)n3)c3ccccc3c2=O)cc1 | inactive |
| O=C(NNC(=S)NCc1ccco1)C(c1ccccc1)c1ccccc1 | inactive |
| CCOc1ccc(S(=O)(=O)NCCC(=O)NCC(C)(C)N2CCOCC2)cc1 | inactive |
| Cc1cc(-c2ccc(C)c(S(=O)(=O)NC(C)Cc3ccco3)c2)on1 (centres undefined) | inactive |

From PubChem BioAssay AID2237 (Johns Hopkins Ion Channel Center, 2010)
